Test results as given in PubChem BioAssay.
Active and inactive are the calls of the source.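 Rule for the calls, unless noted: active = fluorescence slope higher than the sample average by over 3 SD (cut at about -0.22 in these data, passing the limit was not always enough); inactive = the rest.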

Key:
[1] = inhibitors of TNFa-induced NFkB p65 translocation, primary screen, imaging, HUVEC, MLSMR starter and 10KST1 sets (AID 438;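 active = inhibition above 20% together with a positive visual image hit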;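 note: compound added about 3h40 before a 20 min TNFalpha stimulation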;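 for inhibition: signal is the nuclear over cytoplasmic p65 intensity ratio per well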); conditions: HUVEC TNFa-induced p65 nuclear translocation; cell count: measured here: nuclei count (cytotoxicity indicator), at 2.08 µM; inhibition: at 2 µM, stronger effect = higher value, 0% TNFa-plus-vehicle, 100% no-TNFa wells
[2] = inhibitors of mutant huntingtin aggregation, primary screen, imaging, exon1htt(103Q)mCFP cells, high-content imaging (AID 483;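 active = visual image review flags a hit and inhibition of aggregation exceeds 20%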;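 note: compound exposure lasted 3 days before fixation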;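 for nuclei count: percent of the per-plate median nuclei count of sample wells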); conditions: exon1htt(103Q)mCFP cell line, aggregate imaging, at 2 µM; inhibition of aggregation: stronger effect = higher value; nuclei count: measured here: cell count, toxicity
[3] = inhibitors of E-selectin induction by TNFa, primary screen, imaging, HUVEC, immunofluorescence, MLSMR starter and 10KST1 sets (AID 487;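 active = visually confirmed hit in the image check and inhibition above 20%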;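 for inhibition: signal is fraction of cell area covered by stained E-selectin grains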;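 for nuclei count: 100% = median nuclei count of all wells on the same plate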); conditions: HUVEC TNFalpha-induced E-selectin immunofluorescence imaging, at 2 µM; inhibition: stronger effect = higher value; nuclei count: measured here: cell number, toxicity
[4] = target: Voltage-gated potassium channel subunit beta-2 (Rattus norvegicus) (UniProt P62483); test: KvBeta enzyme negative modulators, primary screen, biochemical, NADPH fluorescence (AID 622); conditions: recombinant KvBeta, 4-cyanobenzaldehyde reduction, at 10 µM, stronger effect = higher value;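 note: slope of raw intensity against log time taken from 70 to 1610 s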
Sequence of Voltage-gated potassium channel subunit beta-2 (Rattus norvegicus) (P62483 whole entry, looked up): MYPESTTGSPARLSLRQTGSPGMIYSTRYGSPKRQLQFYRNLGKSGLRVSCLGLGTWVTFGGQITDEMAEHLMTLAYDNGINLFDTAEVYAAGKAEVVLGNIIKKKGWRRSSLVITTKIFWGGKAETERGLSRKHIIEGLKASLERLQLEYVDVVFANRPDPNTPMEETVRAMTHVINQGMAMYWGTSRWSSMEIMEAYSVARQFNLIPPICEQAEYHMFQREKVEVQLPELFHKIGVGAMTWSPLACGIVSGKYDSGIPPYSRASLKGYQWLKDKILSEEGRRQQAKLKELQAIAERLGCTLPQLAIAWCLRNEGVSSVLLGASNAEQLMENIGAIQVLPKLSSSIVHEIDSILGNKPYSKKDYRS

[5] = target: Voltage-gated potassium channel subunit beta-2 (Rattus norvegicus) (UniProt P62483); test: KvBeta positive modulators, primary screen, biochemical, NADPH fluorescence (AID 623;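 active = NADPH fluorescence slope more negative than the mean of all samples by about 3 SD, 99.7% confidence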;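 note: fluorescence intensity change per second fitted from 20 to 320 s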); conditions: Recombinant KvBeta, NADPH fluorescence decrease slope, 10 min; at 10 µM; stronger effect = lower value
[6] = target: Muscarinic acetylcholine receptor M4 (Homo sapiens) (UniProt P08173); test: compounds altering M4/GIRK thallium flux, either direction, primary screen, M4 allosteric agonist project, cell-based, HEK293 M4/GIRK, BTC-AM (AID 625;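 active = fluorescence slope after compound addition differing from the mean of all tested samples at 99.7% confidence, mostly higher but some lower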;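 note: thallium influx through GIRK channels coupled to M4 in HEK293 cells with BTC-AM dye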); conditions: at 10 µM, actives lie on both sides
Sequence of Muscarinic acetylcholine receptor M4 (Homo sapiens) (P08173 whole entry, looked up): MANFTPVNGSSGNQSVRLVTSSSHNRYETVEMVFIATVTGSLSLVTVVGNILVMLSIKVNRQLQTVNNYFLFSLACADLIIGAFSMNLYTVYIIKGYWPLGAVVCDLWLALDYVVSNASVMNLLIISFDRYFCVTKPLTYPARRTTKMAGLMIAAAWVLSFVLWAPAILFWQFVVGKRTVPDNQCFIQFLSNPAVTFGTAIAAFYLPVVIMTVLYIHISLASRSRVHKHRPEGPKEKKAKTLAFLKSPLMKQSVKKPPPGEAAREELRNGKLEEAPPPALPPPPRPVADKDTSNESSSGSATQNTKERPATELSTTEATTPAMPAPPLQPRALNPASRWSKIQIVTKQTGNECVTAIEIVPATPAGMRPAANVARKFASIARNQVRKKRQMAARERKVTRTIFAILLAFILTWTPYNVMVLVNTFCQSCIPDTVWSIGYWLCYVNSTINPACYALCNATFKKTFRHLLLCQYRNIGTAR
Outline: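 Material – HEK293 cells with M4 receptor and GIRK channels · Buffer or medium – pH 7.3 thallium assay buffer · Doses – one dose, 10 µM final · Timing – cells overnight at 37 °C, BTC-AM loading 1 h, reads 2 min total · Measured by – kinetic fluorescence with BTC-AM dye · Controls – carbachol and DMSO controls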

[7] = inhibitors of Sendai virus-induced IRF3 signaling, primary screen, TLR/RLR signaling modifier project, cell-based, Sendai virus stimulus, luciferase, 10K MLSCN set (AID 602276;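 active = inhibition at or above 50% at 10 µM; inactive = inhibition below 50%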;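 note: firefly luciferase from ISG56 promoter only with Renilla not read in this screen; 0% = Sendai virus plus DMSO and 100% = medium plus DMSO without virus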); conditions: HEK293 RL24 IRF3 luciferase reporter, at 10 µM, stronger effect = higher value
[8] = inhibitors of poly I:C-induced TLR3 signaling, primary screen, cell-based, poly I:C stimulus, luciferase, 10K MLSCN set (AID 602277;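 active = inhibition of the reporter signal at or above 50%; inactive = inhibition below 50%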); conditions: HEK293-TLR3 RL24 IRF3 luciferase reporter, at 10 µM, stronger effect = higher value

Structure (SMILES) | cell count [1] | inhibition [1] | inhibition of aggregation [2] | nuclei count [2] [%] | inhibition [3] | nuclei count [3] [%] | fluorescence slope [4] | NADPH fluorescence slope [5] | fluorescence slope [6] | inhibition [7] | inhibition [8]
CC(C)(C)n1nc2c(c1NC(=O)COc1ccc(Cl)cc1)CSC2 | 643 | 3.8% (inactive) | 13.9% (inactive) | 93.1 | 30.9% (inactive) | 95.3 | -0.467 (inactive) | -3.3e-06 (inactive) | 0.00791 (inactive) | 18% (inactive) | 25.3% (inactive)
CCOc1ccc(CCNC(=O)CCc2nc(-c3ccc(OC)cc3)no2)cc1OCC | 322 | -3.5% (inactive) | 1.2% (inactive) | 87.7 | -64.9% (inactive) | 146 | -0.529 (inactive) | 3.2e-05 (inactive) | 0.00633 (inactive) | 12.2% (inactive) | 12.3% (inactive)
CCCCc1c(O)nc(SCC(=O)c2ccccc2)[nH]c1=O | 375 | 1.7% (inactive) | 10.7% (inactive) | 90.4 | 21.3% (inactive) | 95.1 | -0.561 (inactive) | -8.5e-05 (inactive) | 0.00359 (inactive) | 14.2% (inactive) | 11.2% (inactive)
CC(C)Cn1c(=O)c(C(=O)NCc2ccccn2)c(O)c2ccccc21 | 771 | -20.7% (inactive) | -28.1% (inactive) | 104 | -24% (inactive) | 108 | -0.37 (inactive) | -4.4e-05 (inactive) | 0.00508 (inactive) | 10.4% (inactive) | -3.14% (inactive)
O=C1CC(c2ccc(Cl)cc2)n2nc(N3C(=O)c4ccccc4C3=O)nc2N1 (centres undefined) | 346 | 11.4% (inactive) | -2.1% (inactive) | 104 | 30.5% (inactive) | 98.9 | -0.587 (inactive) | -3.9e-05 (inactive) | 0.00353 (inactive) | 16.6% (inactive) | 24.4% (inactive)
CCN(CC)C(=O)c1ccc(NS(=O)(=O)c2ccccc2)cc1 | 444 | 0.9% (inactive) | -9.8% (inactive) | 112 | -22.4% (inactive) | 117 | -0.478 (inactive) | -0.000282 (inactive) | 0.0035 (inactive) | -7.99% (inactive) | -12.2% (inactive)
Cc1ccc(CC23CN4CCN(CC(C4)C2O)C3)c(C)c1 (centres undefined) | 435 | 0% (inactive) | 2% (inactive) | 107 | -40.9% (inactive) | 116 | -0.494 (inactive) | -2.9e-05 (inactive) | 0.0044 (inactive) | 18.9% (inactive) | 14.1% (inactive)
O=c1cc(-c2ccco2)oc2ccc(Cl)cc12 | 286 | -0.8% (inactive) | 19.7% (inactive) | 70 | 32.1% (inactive) | 111 | -0.568 (inactive) | -2.4e-05 (inactive) | 0.00691 (inactive) | 6.8% (inactive) | -71.7% (inactive)
CCCCn1cnc2c(cnn2-c2ccc(Cl)cc2)c1=O | 342 | -16.3% (inactive) | -4.9% (inactive) | 102 | -72% (inactive) | 103 | -0.531 (inactive) | -2.1e-05 (inactive) | 0.00515 (inactive) | -48.5% (inactive) | -141% (inactive)
Cc1c(C(=O)OC(C)C)[nH]c2c1C(=O)CCC2 | 437 | -3.5% (inactive) | 15.4% (inactive) | 86.8 | 54.6% (inactive) | 99 | -0.592 (inactive) | -3.8e-05 (inactive) | 0.00589 (inactive) | -15.8% (inactive) | -50.8% (inactive)
O=S(=O)(c1ccccc1)N1CCSC1c1ccco1 (centres undefined) | 444 | 1.2% (inactive) | 7% (inactive) | 100 | 33.5% (inactive) | 102 | -0.555 (inactive) | -4e-05 (inactive) | 0.00572 (inactive) | -30.7% (inactive) | -9.12% (inactive)
Nc1c(C2=NCCO2)nnn1Cc1ccccc1 | 612 | 4.2% (inactive) | 19.4% (inactive) | 79.3 | -130% (inactive) | 149 | -0.597 (inactive) | -4.6e-05 (inactive) | 0.00414 (inactive) | 19.1% (inactive) | 19.1% (inactive)
O=c1[nH]c2cccnc2n1Cc1ccco1 | 325 | -4.2% (inactive) | -15% (inactive) | 114 | -5.2% (inactive) | 119 | -0.323 (inactive) | -4.8e-05 (inactive) | 0.0064 (inactive) | 7.81% (inactive) | 6.25% (inactive)
COc1ccc(CNC(=O)Cn2nc(C(F)(F)F)c3c2CCC3)cc1 | 620 | -13.3% (inactive) | -8% (inactive) | 103 | -56.6% (inactive) | 116 | -0.396 (inactive) | -9.3e-05 (inactive) | 0.00662 (inactive) | 6.68% (inactive) | 19.7% (inactive)
